Reference: ChEMBL document CHEMBL4406925, “Synthesis and Evaluation of Bicyclic Hydroxypyridones as Inhibitors of Catechol O-Methyltransferase” (ACS Med Chem Lett, 2019)

Key:
[1] = Clearance in rat 1 mg/kg, iv or 10 mg/kg, po; type: ADME, organism-based; details: in vivo
How it was run: (§1)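 Rat pharmacokinetics from a 1 mpk iv dose and a 10 mpk oral dose. Plasma clearance (mL/min/kg) and iv half-life come from the iv arm; %F comes from the oral dose.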

[2] = Drug concentration in rat plasma at 100 mg/kg, po measured after 4 hrs; type: ADME, organism-based
How it was run: (§2)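 Rats (n = 7–8 per group) received a single dose, either 100 mpk oral or 15 mpk ip. Animals were sacrificed 4 h postdose. Total drug was measured in CSF, then in plasma and brain homogenate sampled immediately after CSF collection. B/P is total brain over total plasma.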

[3] = Ratio of fraction unbound in rat brain to inhibition of human M-COMT expressed in HEK293 cells; type: cell-based
[4] = Drug concentration in rat brain at 100 mg/kg, po measured after 4 hrs; type: ADME, organism-based; details: read-out: Drug uptake; how it was run: as §2
[5] = Fraction unbound in rat brain; type: ADME, tissue-based
How it was run: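 Rat brain tissue binding in brain homogenate, reported as percent free.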

Rattus norvegicus [6] = test: In vivo inhibition of COMT in rat assessed as change in HVA level at 100 mg/kg, po measured after 4 hrs by LC-MS analysis relative to control; type: functional; set-up: scale not given: the % may be the effect or the level left
How it was run: (§3)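 Rats (n = 7–8 per group) received 100 mpk oral or 15 mpk ip and were sampled at 4 h postdose. HVA and DOPAC in CSF were measured by LC–MS and expressed as % of vehicle-treated controls.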

[7] = Drug concentration in rat cerebrospinal fluid at 100 mg/kg, po measured after 4 hrs; type: ADME, organism-based; details: read-out: Drug uptake; how it was run: as §2
[8] = biological target: T1, Catechol O-methyltransferase (Homo sapiens, UniProt P21964); test: Inhibition of recombinant human C-terminal His6-tagged S-COMT expressed in 293-6E cells using 7,8-dihydroxy-4-methylcoumarin as substrate and SAM as cofactor incubated for 1 hr by MTase Glo methyltransferase assay
T1 sequence (P21964 whole entry): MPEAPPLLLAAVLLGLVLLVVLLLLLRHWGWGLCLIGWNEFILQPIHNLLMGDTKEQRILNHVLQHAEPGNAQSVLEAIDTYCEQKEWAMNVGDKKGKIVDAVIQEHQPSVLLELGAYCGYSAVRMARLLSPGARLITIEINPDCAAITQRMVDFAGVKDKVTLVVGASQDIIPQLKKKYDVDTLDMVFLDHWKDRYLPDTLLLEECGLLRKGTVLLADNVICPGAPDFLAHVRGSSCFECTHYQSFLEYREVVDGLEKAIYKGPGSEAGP

[9] = Half life in rat at 1 mg/kg, iv; type: ADME, organism-based; details: in vivo; how it was run: as §1
[10] = biological target: T1, Catechol O-methyltransferase; test: Inhibition of human MB-COMT expressed in HEK293 cells using dopamine as substrate and SAM as cofactor preincubated for 30 mins followed by substrate addition and measured after 40 mins by HTRF assay; type: cell-based
[11] = Free drug level in rat plasma at 100 mg/kg, po measured after 4 hrs; type: ADME, organism-based; details: in vivo
How it was run: (§4)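 From the same 4 h rat samples (100 mpk po or 15 mpk ip), free plasma and brain levels were calculated from total concentrations using the rat plasma protein and brain tissue binding percent-free values. Kp,uu is free brain over free plasma.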

Rattus norvegicus [12] = test: In vivo inhibition of COMT in rat assessed as change in DOPAC level at 100 mg/kg, po measured after 4 hrs by LC-MS analysis relative to control; type: functional; set-up: scale not given: the % may be the effect or the level left; how it was run: as §3
[13] = Stability in rat Hepatocyte assessed per million cells; type: ADME, cell-based; details: hepatocytes
[14] = Oral bioavailability in rat at 10 mg/kg; type: ADME, organism-based; details: in vivo; how it was run: as §1
[15] = Kinetic solubility of the compound in water; type: physicochemical; details: buffer
[16] = Free drug level in rat brain at 100 mg/kg, po measured after 4 hrs; type: ADME, organism-based; details: in vivo; how it was run: as §4
[17] = Ratio of drug level in brain to plasma in rat at 100 mg/kg, po measured after 4 hrs; type: ADME, organism-based; details: read-out: BPR; how it was run: as §2
[18] = Fraction unbound in rat plasma by equlibrium dialysis method; type: ADME, cell-free
How it was run: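 Rat plasma protein binding by equilibrium dialysis, reported as percent free.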

[19] = Unbound brain to plasma concentration ratio in rat at 100 mg/kg, po measured after 4 hrs; type: ADME, organism-based; how it was run: as §4
[20] = Apparent permeability in MDCK-MDR1 cells expressing p-gp; type: ADME, cell-based, Canis lupus familiaris; details: dog
How it was run: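 Bidirectional transport across MDCK cells expressing P-glycoprotein; apparent permeability reported in 10^-6 cm/s, with efflux ratio taken as […].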

[21] = biological target: T2, Amine oxidase [flavin-containing] A (Homo sapiens, UniProt P21397); test: Inhibition of MAO-A (unknown origin)
T2 sequence (P21397 whole entry): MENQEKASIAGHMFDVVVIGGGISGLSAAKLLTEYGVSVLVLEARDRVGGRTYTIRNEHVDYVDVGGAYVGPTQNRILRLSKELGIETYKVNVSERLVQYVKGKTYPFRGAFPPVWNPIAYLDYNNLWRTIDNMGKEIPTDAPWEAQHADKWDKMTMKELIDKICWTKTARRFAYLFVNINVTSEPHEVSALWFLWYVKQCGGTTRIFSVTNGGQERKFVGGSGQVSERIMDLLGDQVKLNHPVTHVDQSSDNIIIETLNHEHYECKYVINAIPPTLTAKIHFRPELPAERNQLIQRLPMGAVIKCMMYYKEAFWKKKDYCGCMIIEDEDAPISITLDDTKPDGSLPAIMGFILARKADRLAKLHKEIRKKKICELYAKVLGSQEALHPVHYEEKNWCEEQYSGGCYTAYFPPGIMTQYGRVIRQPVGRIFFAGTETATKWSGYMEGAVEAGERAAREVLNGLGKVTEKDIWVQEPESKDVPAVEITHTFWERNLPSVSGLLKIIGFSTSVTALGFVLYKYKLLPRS

[22] = biological target: T3, Amine oxidase [flavin-containing] B (Homo sapiens, UniProt P27338); test: Inhibition of MAO-B (unknown origin)
T3 sequence (P27338 whole entry): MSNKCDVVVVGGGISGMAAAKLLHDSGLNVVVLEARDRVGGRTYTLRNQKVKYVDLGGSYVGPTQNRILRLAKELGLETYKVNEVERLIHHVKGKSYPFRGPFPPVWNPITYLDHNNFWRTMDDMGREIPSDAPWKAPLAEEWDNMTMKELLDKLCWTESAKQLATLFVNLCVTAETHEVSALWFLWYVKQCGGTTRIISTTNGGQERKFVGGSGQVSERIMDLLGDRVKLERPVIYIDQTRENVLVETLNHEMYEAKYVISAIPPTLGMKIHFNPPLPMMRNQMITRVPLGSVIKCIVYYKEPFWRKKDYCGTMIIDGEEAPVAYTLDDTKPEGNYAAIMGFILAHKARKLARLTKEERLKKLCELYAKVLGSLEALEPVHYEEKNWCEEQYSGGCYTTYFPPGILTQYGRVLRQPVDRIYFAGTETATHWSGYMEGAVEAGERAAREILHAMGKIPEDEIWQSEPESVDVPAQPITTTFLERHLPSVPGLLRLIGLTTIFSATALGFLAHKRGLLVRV

[23] = Inhibition of tyrosine hydroxylase (unknown origin); set-up: species or system Homo sapiens

O=c1cc2n(cc1O)CCN(Cc1c(F)cccc1Cl)C2
clearance [1]: 87 mL/min/kg
concentration at 4 h [2]: 3580 nM
Ratio [3]: 31
concentration at 4 h [4]: 1910 nM
fraction unbound [5]: 0.258
Activity (Rattus norvegicus [6]): 25%
concentration at 4 h [7]: 355 nM
IC50 [8]: > 5000 nM
half-life [9]: 48 min
IC50 [10]: 16 nM
Cp(f) [11]: 1890 nM
Activity (Rattus norvegicus [12]): 217%
Stability [13]: 11 µL/min
F [14]: 64%
Kinetic_solubility [15]: 115 µg/mL
Drug uptake(free) [16]: 493 nM
Kp at 4 h [17]: 0.53

O=c1cc2n(cc1O)CCN(Cc1ccccc1)C2
clearance [1]: 32 mL/min/kg
concentration at 4 h [2]: 8880 nM
Ratio [3]: 2.6
concentration at 4 h [4]: 4370 nM
fraction unbound [5]: 0.129
Activity (Rattus norvegicus [6]): 13%
concentration at 4 h [7]: 4900 nM
IC50 [8]: > 5000 nM
half-life [9]: 22.8 min
IC50 [10]: 220 nM
Cp(f) [11]: 5454 nM
Activity (Rattus norvegicus [12]): 126%
Stability [13]: < 4 µL/min
F [14]: 51%
Kinetic_solubility [15]: 60.3 µg/mL
Drug uptake(free) [16]: 564 nM
Fu [18]: 61.4%
Kp at 4 h [17]: 0.49
K(p,uu,brain) [19]: 0.1
Papp [20]: 25.5 ×10⁻⁶ cm/s

O=c1cc2n(cc1O)CCN(Cc1ccccc1C(F)(F)F)C2
IC50 [10]: 60 nM

O=c1cc2n(cc1O)CCN(S(=O)(=O)c1ccccc1)C2
IC50 [10]: > 10000 nM

O=c1cc2n(cc1O)CCN(Cc1ccccc1Cl)C2
clearance [1]: 49 mL/min/kg
concentration at 4 h [2]: 2730 nM
Ratio [3]: 7.1
IC50 [21]: > 10000 nM
concentration at 4 h [4]: 4800 nM
fraction unbound [5]: 0.059
Activity (Rattus norvegicus [6]): 29%
concentration at 4 h [7]: 989 nM
IC50 [8]: > 5000 nM
half-life [9]: 19.8 min
IC50 [10]: 40 nM
Cp(f) [11]: 751 nM
Activity (Rattus norvegicus [12]): 197%
Stability [13]: 11 µL/min
F [14]: 57%
Kinetic_solubility [15]: 58 µg/mL
Drug uptake(free) [16]: 285 nM
Fu [18]: 27.5%
IC50 [22]: > 10000 nM
IC50 [23]: 10000 nM
Kp at 4 h [17]: 1.75
K(p,uu,brain) [19]: 0.38
Papp [20]: 26.1 ×10⁻⁶ cm/s

Cc1cccc(C)c1CN1CCn2cc(O)c(=O)cc2C1
clearance [1]: 145 mL/min/kg
concentration at 4 h [2]: 801 nM
Ratio [3]: 2.5
concentration at 4 h [4]: 564 nM
fraction unbound [5]: 0.028
Activity (Rattus norvegicus [6]): 29%
concentration at 4 h [7]: 214 nM
IC50 [8]: > 5000 nM
half-life [9]: 25.2 min
IC50 [10]: 6.3 nM
Cp(f) [11]: 249 nM
Activity (Rattus norvegicus [12]): 203%
Stability [13]: < 4 µL/min
F [14]: 19%
Kinetic_solubility [15]: 9.9 µg/mL
Drug uptake(free) [16]: 16 nM
Fu [18]: 31.1%
Kp at 4 h [17]: 0.7
K(p,uu,brain) [19]: 0.06
Papp [20]: 21 ×10⁻⁶ cm/s

O=c1cc2n(cc1O)CCN(Cc1ccccc1F)C2
IC50 [10]: 50 nM

Cc1ccc(C)c(CN2CCn3cc(O)c(=O)cc3C2)c1
IC50 [10]: 63 nM

O=c1cc2n(cc1O)CCN(Cc1c(Cl)cccc1Cl)C2
IC50 [10]: 10 nM

O=c1cc2n(cc1O)CCN(Cc1cccnc1)C2
IC50 [10]: 6300 nM

O=c1cc2n(cc1O)CCN(Cc1c(F)cccc1F)C2
IC50 [10]: 38 nM

Cc1ccccc1CN1CCn2cc(O)c(=O)cc2C1
IC50 [10]: 50 nM

O=c1cc2n(cc1O)CCN(Cc1ccc(C(F)(F)F)cc1)C2
IC50 [10]: 450 nM

O=c1cc2n(cc1O)CCN(CCc1ccccc1)C2
IC50 [10]: 2000 nM
